Tests used:
Format in all cases: functional
Conditions in all cases: read-out: GI
HOP-62 = experiment: Antiproliferative activity against human HOP-62 cells assessed as cell growth inhibition at 10 uM incubated for 48 hrs by SRB assay relative to control
ACHN = experiment: Antiproliferative activity against human ACHN cells assessed as cell growth inhibition at 10 uM incubated for 48 hrs by SRB assay relative to control
OVCAR-5 = experiment: Antiproliferative activity against human OVCAR-5 cells assessed as cell growth inhibition at 10 uM incubated for 48 hrs by SRB assay relative to control
Outline: (§1)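 Cells plated in 96-well plates at […] cells/well and preincubated 24 h at 37 °C, 5% CO2. Time-zero plates were TCA-fixed. Compound was diluted in medium with 50 µg/mL gentamicin and cells exposed for 48 h. Adherent cells fixed with 10% final TCA; suspension cells with 16% final TCA. Plates stained with 0.4% SRB in 1% acetic acid, dye solubilized in 10 mM Trizma, absorbance read at 515 nm. Percent growth calculated against time-zero and control.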

SF-539 = experiment: Antiproliferative activity against human SF-539 cells assessed as cell growth inhibition at 10 uM incubated for 48 hrs by SRB assay relative to control; outline: as §1
IGROV-1 = experiment: Antiproliferative activity against human IGROV-1 cells assessed as cell growth inhibition at 10 uM incubated for 48 hrs by SRB assay relative to control
RXF 393 = experiment: Antiproliferative activity against human RXF 393 cells assessed as cell growth inhibition at 10 uM incubated for 48 hrs by SRB assay relative to control; outline: as §1
SN12C = experiment: Antiproliferative activity against human SN12C cells assessed as cell growth inhibition at 10 uM incubated for 48 hrs by SRB assay relative to control
T47D = experiment: Antiproliferative activity against human T47D cells assessed as cell growth inhibition at 10 uM incubated for 48 hrs by SRB assay relative to control
Outline: (§2)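 Cells pre-incubated 24 h at 37°C, 5% CO2, then exposed to compound (DMSO stock diluted in medium with 50 µg/mL gentamicin) for 48 h. Adherent cells fixed with cold TCA (final 10%, 60 min, 4°C); suspension cells fixed with 16% TCA final. Stained with 0.4% SRB in 1% acetic acid for 10 min, dye solubilized in 10 mM Trizma base, absorbance read at 515 nm. Growth calculated against time-zero and untreated control plates.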

HT-29 = experiment: Antiproliferative activity against human HT-29 cells assessed as cell growth inhibition at 10 uM incubated for 48 hrs by SRB assay relative to control; outline: as §1
OVCAR-3 = experiment: Antiproliferative activity against human OVCAR-3 cells assessed as cell growth inhibition at 10 uM incubated for 48 hrs by SRB assay relative to control; outline: as §1
A498 = experiment: Antiproliferative activity against human A498 cells assessed as cell growth inhibition at 10 uM incubated for 48 hrs by SRB assay relative to control; outline: as §1
MDA-MB-435 = experiment: Antiproliferative activity against human MDA-MB-435 cells assessed as cell growth inhibition at 10 uM incubated for 48 hrs by SRB assay relative to control
MCF7 = experiment: Antiproliferative activity against human MCF7 cells assessed as cell growth inhibition at 10 uM incubated for 48 hrs by SRB assay relative to control
UACC-62 = experiment: Antiproliferative activity against human UACC-62 cells assessed as cell growth inhibition at 10 uM incubated for 48 hrs by SRB assay relative to control; outline: as §2
BT-549 = experiment: Antiproliferative activity against human BT-549 cells assessed as cell growth inhibition at 10 uM incubated for 48 hrs by SRB assay relative to control
MDA-MB-468 = experiment: Antiproliferative activity against human MDA-MB-468 cells assessed as cell growth inhibition at 10 uM incubated for 48 hrs by SRB assay relative to control
LOX IMVI = experiment: Antiproliferative activity against human LOX IMVI cells assessed as cell growth inhibition at 10 uM incubated for 48 hrs by SRB assay relative to control
HCT-15 = experiment: Antiproliferative activity against human HCT-15 cells assessed as cell growth inhibition at 10 uM incubated for 48 hrs by SRB assay relative to control
M14 = experiment: Antiproliferative activity against human M14 cells assessed as cell growth inhibition at 10 uM incubated for 48 hrs by SRB assay relative to control; outline: as §1
HCC 2998 = experiment: Antiproliferative activity against human HCC 2998 cells assessed as cell growth inhibition at 10 uM incubated for 48 hrs by SRB assay relative to control
SNB-75 = experiment: Antiproliferative activity against human SNB-75 cells assessed as cell growth inhibition at 10 uM incubated for 48 hrs by SRB assay relative to control; outline: as §2
OVCAR-4 = experiment: Antiproliferative activity against human OVCAR-4 cells assessed as cell growth inhibition at 10 uM incubated for 48 hrs by SRB assay relative to control
A549 = experiment: Antiproliferative activity against human A549 cells assessed as cell growth inhibition at 10 uM incubated for 48 hrs by SRB assay relative to control
NCI/ADR-RES = experiment: Antiproliferative activity against human NCI-ADR-RES cells assessed as cell growth inhibition at 10 uM incubated for 48 hrs by SRB assay relative to control
HOP-92 = experiment: Antiproliferative activity against human HOP-92 cells assessed as cell growth inhibition at 10 uM incubated for 48 hrs by SRB assay relative to control; outline: as §1

| SMILES | inhibition of growth at 10 µM (HOP-62) | inhibition of growth at 10 µM (ACHN) | inhibition of growth at 10 µM (OVCAR-5) | inhibition of growth at 10 µM (SF-539) | inhibition of growth at 10 µM (IGROV-1) | inhibition of growth at 10 µM (RXF 393) | inhibition of growth at 10 µM (SN12C) | inhibition of growth at 10 µM (T47D) | inhibition of growth at 10 µM (HT-29) | inhibition of growth at 10 µM (OVCAR-3) | inhibition of growth at 10 µM (A498) | inhibition of growth at 10 µM (MDA-MB-435) | inhibition of growth at 10 µM (MCF7) | inhibition of growth at 10 µM (UACC-62) | inhibition of growth at 10 µM (BT-549) | inhibition of growth at 10 µM (MDA-MB-468) | inhibition of growth at 10 µM (LOX IMVI) | inhibition of growth at 10 µM (HCT-15) | inhibition of growth at 10 µM (M14) | inhibition of growth at 10 µM (HCC 2998) | also measured |
| --- | --- | --- | --- | --- | --- | --- | --- | --- | --- | --- | --- | --- | --- | --- | --- | --- | --- | --- | --- | --- | --- |
| Cc1nc2c(cnn2-c2ccccc2)c(=O)n1-c1ccc(NC(=O)c2ccco2)cc1 | < 15% | < 15% | < 15% | < 15% | < 15% | < 15% | < 15% | 34% | < 15% | < 15% | < 15% | < 15% | 23.4% | 16.6% | < 15% | 37.3% | < 15% | < 15% | < 15% | < 15% | inhibition of growth at 10 µM (SNB-75): < 15%; inhibition of growth at 10 µM (OVCAR-4): 21.2%; inhibition of growth at 10 µM (A549): < 15%; inhibition of growth at 10 µM (NCI/ADR-RES): < 15%; inhibition of growth at 10 µM (HOP-92): < 15% |
| Cc1nc2c(cnn2-c2ccccc2)c(=O)n1-c1ccc(N2C(=O)c3ccccc3C2=O)cc1 | < 15% | < 15% | < 15% | < 15% | < 15% | < 15% | < 15% | < 15% | < 15% | < 15% | < 15% | < 15% | < 15% | < 15% | < 15% | < 15% | < 15% | < 15% | < 15% | < 15% | inhibition of growth at 10 µM (SNB-75): < 15%; inhibition of growth at 10 µM (OVCAR-4): < 15%; inhibition of growth at 10 µM (A549): < 15%; inhibition of growth at 10 µM (NCI/ADR-RES): < 15%; inhibition of growth at 10 µM (HOP-92): < 15% |
| Cc1nc2c(cnn2-c2ccccc2)c(=O)n1-c1ccc(/N=C2\C(=O)Nc3ccccc32)cc1 | < 15% | 27.7% | < 15% | 20.9% | 34.7% | 29% | 37.3% | 38.3% | < 15% | 24.3% | < 15% | < 15% | 33.7% | 36.2% | 22.1% | 51.4% | 18.3% | 15.7% | 18.8% | < 15% | inhibition of growth at 10 µM (SNB-75): < 15%; inhibition of growth at 10 µM (OVCAR-4): 43.9%; inhibition of growth at 10 µM (A549): < 15%; inhibition of growth at 10 µM (NCI/ADR-RES): < 15%; inhibition of growth at 10 µM (HOP-92): 17.6% |
